# This is a sample that favours compounds with a hit; in the whole collection about 5.9% have one here.
# IDH1 R132H inh = inhibitors of human IDH1 R132H | O75874 | IDH1 R132H reductase, diaphorase/resazurin fluorescence, 60 min | inhibition, % at 10 µM | 0.18% of 70,000 active; in the data active means inhibition above about 34%; inconclusive means no clear call, values can overlap the other calls; inactive means below about 11%;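 further: 0% = DMSO and 100% = no enzyme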
# KDM4C inh = blocks human GASC-1 (KDM4C) demethylase activity. inhibition, % at 12.5 µM. 0.15% of 96,000 active. GST-KDM4C 2-372, H3K9me3 peptide, LANCE TR-FRET. AID 720574;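 active means mean replicate inhibition above about 25%, with at least 55% of replicates also reaching it, limit read from the data, passing the limit was not always enough; inconclusive means only one of those two conditions met; inactive means neither condition met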
# Target sequence (Q9H3R0 2-372 limits assumed): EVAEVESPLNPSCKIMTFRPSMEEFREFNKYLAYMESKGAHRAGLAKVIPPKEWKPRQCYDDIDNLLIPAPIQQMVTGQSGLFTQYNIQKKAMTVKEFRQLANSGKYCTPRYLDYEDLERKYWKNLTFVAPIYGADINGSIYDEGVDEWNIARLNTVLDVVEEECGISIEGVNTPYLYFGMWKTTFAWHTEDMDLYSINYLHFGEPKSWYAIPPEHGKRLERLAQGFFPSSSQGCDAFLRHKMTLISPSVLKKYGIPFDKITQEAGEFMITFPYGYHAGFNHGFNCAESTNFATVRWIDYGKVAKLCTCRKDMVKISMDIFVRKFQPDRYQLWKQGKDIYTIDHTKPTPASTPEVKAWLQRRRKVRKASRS
#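 Assay system: GST-GASC-1 enzyme fragment 2-372 | Amount: 10 nM enzyme | Medium: HEPES buffer, pH 7.5, plus ascorbate | Reagent: H3K9me3 peptide substrate, Fe(II), 2-oxoglutarate | Doses: Single-point compound screen | Incubation: 30 min demethylation and 1 h detection at room temperature | Measured by: LANCE TR-FRET, excitation 340 nm, emissions 618 and 671 nm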
# T cruzi growth-1 = T. cruzi proliferation inhibition; 5.9% of 77,000 active; AID 624255; inhibition, % at 8.34 µM; T. cruzi beta-gal in NIH3T3, GalScreen luminescence, 90 h;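 active means mean inhibition above about 93%, with at least 55% of replicates each passing it, limit read from the data, passing the limit was not always enough; inconclusive means only one of those two conditions holds; inactive means neither condition holds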
# Pf Dd2 growth = blocks growth of Plasmodium falciparum Dd2 parasites | P. falciparum Dd2 growth, SYBR Green, 72 h; hits give low values | 2.3% of 94,000 active | activity change, % at 10 µM; in the data active means activity change below about -80%; inconclusive means no clear call, values can overlap the other calls
# T cruzi growth-2 = inhibitors of T. cruzi proliferation; 72% of 5,600 active; shares compounds with T cruzi growth-1; T. cruzi beta-gal in NIH3T3, GalScreen luminescence, 90 h; inhibition, % at 8.35 µM;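 active means mean replicate inhibition above about 95% and at least 55% of replicates individually reaching it, limit read from the data; inconclusive means only one of the two criteria is met; inactive means neither criterion is met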
# T cruzi growth-3 = Trypanosoma cruzi proliferation inhibition | shares compounds with T cruzi growth-1 | T. cruzi beta-gal in NIH3T3, GalScreen luminescence, 90 h | inhibition, % at 2.09 µM | 21% of 5,600 active | AID 651740;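 active means mean inhibition above about 95%, with at least 55% of replicates also reaching it, limit read from the data; inconclusive means meets just one of the two conditions; inactive means meets neither condition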;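 further: plate controls were neutral control median for no effect and positive control median for full effect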
# 3T3 cytotox = cytotoxicity in mouse NIH/3T3 fibroblasts; NIH/3T3 viability, CellTiter-Glo ATP luminescence, 90 h; cytotoxicity (signal decrease), % at 8.35 µM; shares compounds with T cruzi growth-1; 14% of 5,600 active;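 active means mean signal decrease across replicates above about 35% based on untreated-well scatter, with enough replicates individually passing, limit read from the data; inconclusive means no rule stated though some were filed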;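 further: 0% = median of neutral control wells and 100% = median of positive control wells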
# 3T3 cytotox 2 = kills mouse NIH/3T3 fibroblasts; shares compounds with T cruzi growth-1; NIH/3T3 viability, CellTiter-Glo ATP luminescence, 90 h; inhibition, % at 24.9 µM; 56% of 5,600 active; AID 651744;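 active means mean loss of cell viability signal at or above a set limit, and enough replicates individually reaching it; inconclusive means meets only the mean limit or only the replicate share; inactive means meets neither condition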;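 further: 0% = median of neutral control wells and 100% = median of positive control wells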
# An asterisk follows results filed as active; ? = inconclusive; / = no result shown.
SMILES,IDH1 R132H inh,KDM4C inh,T cruzi growth-1,Pf Dd2 growth,T cruzi growth-2,T cruzi growth-3,3T3 cytotox,3T3 cytotox 2
C[C@H](CO)N1C[C@H](C)[C@H](CN(C)S(=O)(=O)c2cccs2)Oc2ncc(C#Cc3cccc(F)c3)cc2C1=O,/,-3,98*,-39,110*,69,2,5
COc1ccc(-c2ccc([C@H]3[C@H](CO)N4CCCCN(C(=O)c5ccc6c(c5)OCO6)C[C@@H]34)cc2)cc1,/,-1,111*,-47,100*,62,32,90*
O=S(=O)(c1ccccc1)N1CCCCN2[C@H](C1)[C@H](c1ccc(C#Cc3cccnc3)cc1)[C@@H]2CO,/,-1,114*,-56,105*,67,15,49*
CC(C)CC#Cc1ccc2c(c1)O[C@@H](CN(C)CC1CC1)[C@@H](C)CN([C@@H](C)CO)S2(=O)=O,-1,-1,111*,-50,110*,89,21,103*
COc1cccc(-c2ccc([C@H]3[C@H](C#N)N(C(=O)Cc4ccncc4)[C@H]3CO)cc2)c1,/,0,?,?,102*,58,13,52*
O=C(c1cccc(F)c1)N1CCCCN2[C@H](CO)[C@H](c3ccc(/C=C/c4ccccc4)cc3)[C@H]2C1,/,-4,111*,-58,102*,81,91*,104*
C[C@H]1CN([C@@H](C)CO)C(=O)c2cccc(NC(=O)c3ccncc3)c2O[C@@H]1CN(C)Cc1ccc2c(c1)OCO2,4,7,100*,-4,91,87,-17,1
C[C@H](CO)N1C[C@H](C)[C@H](CN(C)S(=O)(=O)c2ccccc2F)OCc2ccccc2-c2c(n(C)c3ccccc23)C1=O,3,-1,99*,-87*,104*,83,44*,97*
Cc1ccc(S(=O)(=O)N(C)C[C@@H]2OCCCC[C@H](C)Oc3ccc(NC(=O)Cc4ccccc4)cc3C(=O)N([C@H](C)CO)C[C@@H]2C)cc1,/,-1,112*,-76,101*,30,-21,?
C[C@H](CO)N1C[C@H](C)[C@@H](CN(C)Cc2ccc3c(c2)OCO3)Oc2ccc(N(C)C)cc2CC1=O,-2,1,133*,-7,105*,90,25,31*
C/C=C/c1ccc([C@H]2[C@@H](CO)N3CCCCN(C(=O)Nc4cc(F)ccc4F)C[C@H]23)cc1,/,3,102*,-62,111*,62,10,104*
COc1ccc([N+](=O)[O-])cc1NC(=O)CN(c1cc(C(F)(F)F)ccc1Cl)S(C)(=O)=O,1,/,/,/,/,/,/,/
COCCNC(=O)Nc1ccc2nc(-c3ccccn3)c(-c3ccccn3)nc2c1,-1,/,/,/,/,/,/,/
COc1ccc(NC(=O)Nc2ccc3c(c2)C(=O)N([C@@H](C)CO)C[C@@H](C)[C@@H](CN(C)Cc2ccccc2)OCCCC[C@H](C)O3)cc1,2,0,103*,-23,106*,10,7,3
CCC(=O)N1CCCCN2[C@H](CO)[C@@H](c3ccc(C#CCOC)cc3)[C@@H]2C1,/,1,100*,0,1,22,-2,14
CCc1ccc2nc(N3C(=O)C(=O)C(C(=O)c4ccco4)C3c3cc(OC)ccc3OC)sc2c1 (centres undefined),6,/,/,/,/,/,/,/
C[C@H]1CN([C@@H](C)CO)S(=O)(=O)c2ccc(C3=CCCC3)cc2O[C@@H]1CN(C)C(=O)C1CCC1,/,5,43,-27,/,/,/,/
OC[C@H]1[C@H](c2ccc(C#Cc3ccccc3F)cc2)[C@H]2CN(CC3CCOCC3)CCCCN21,/,-1,66,-3,/,/,/,/
CC(=O)OC1/C=C(/C(=O)O)CC/C=C(/C)C(=O)/C=C\C1(C)C (centres undefined),1,/,/,/,/,/,/,/

# Assay outcomes as filed in PubChem BioAssay.
